Measured values gathered from unrelated publications.
CYP1A2: Cytochrome P450 1A2 (CYP1A2, Homo sapiens, UniProt P05177)

| SMILES | target or system | assay | system | setting | measurement | value |
| --- | --- | --- | --- | --- | --- | --- |
| NS(=O)(=O)c1ccc(-c2ccc(Nc3ccncc3)cc2)cc1 | BHK-21 | cell growth or viability, MTT |  | 100 µM | viability | 76% |
| N#Cc1cccc(-c2ccc3ncc(-c4cc(F)cc(F)c4)c(N4CCC(N)CC4)c3c2)c1O |  |  | human, plasma | oral, 20 mg, single dose | Vd/F | 300 L |
| CCCSc1ccc2nc(NC(=O)OC)[nH]c2c1 | Vero | cell growth or viability, MTT |  | 72 h | CC50 | > 200 µM |
| CC[C@H](C)[C@@H]([C@@H](CC(=O)N1CCC[C@H]1[C@H](OC)[C@@H](C)C(=O)N[C@@H](Cc1ccccc1)C(=O)NCCCO)OC)N(C)C(=O)[C@@H](NC(=O)[C@H](C(C)C)N(C)C)C(C)C | Cytochrome P450 3A4 (CYP3A4, Homo sapiens, UniProt P08684) | enzyme activity, inhibitor | human, liver microsomes |  | IC50 | 43.6 µM |
| OC[C@H]1O[C@@H](c2cc(Cc3ccc(C4CC4)cc3)c(Cl)c3c2CCO3)[C@H](O)[C@@H](O)[C@@H]1O |  |  | human, plasma | oral, 0.3 mg, single dose, fasted | Vd/F | 167 L |
| CC(=O)O[C@H]1[C@H](O[C@H]2CC[C@]34C[C@]35CC[C@]3(C)[C@@H]([C@@]6(C)CC[C@@H](C(C)(C)O)O6)[C@@H](O)C[C@@]3(C)[C@@H]5C[C@H](O[C@@H]3O[C@H](CO)[C@@H](O)[C@H](O)[C@H]3O)[C@H]4C2(C)C)OC[C@@H](O)[C@@H]1O | CYP1A2 | enzyme activity, inhibitor | human, liver microsomes |  | IC50 | > 200 µM |
| COc1ccc2c(c1)CN(C(=O)CCN1CCC(Cc3ccccc3)CC1)CC[S@@+]2[O-] |  |  | male human, plasma | intravenous, 0.15 mg/kg, healthy volunteers | Vd | 86.7 L |
| CC(=O)O[C@@H]1[C@@H](O)[C@H](O[C@H]2CC[C@]34C[C@]35CC[C@]3(C)[C@@H]([C@@]6(C)CC[C@@H](C(C)(C)O)O6)[C@@H](O)C[C@@]3(C)[C@@H]5C[C@H](O[C@@H]3O[C@H](CO)[C@@H](O)[C@H](O)[C@H]3O)[C@H]4C2(C)C)OC[C@H]1O | CYP1A2 | enzyme activity, inhibitor | human, liver microsomes |  | IC50 | > 200 µM |
| COC(=O)N[C@H](C(=O)N1CCC[C@H]1c1nc(-c2ccc3c(c2)O[C@@H](c2ccccc2)n2c-3cc3cc(-c4c[nH]c([C@@H]5CCCN5C(=O)[C@@H](NC(=O)OC)C(C)C)n4)ccc32)c[nH]1)C(C)C | BHK-21 | cell growth or viability, CCK-8 |  | 48 h | CC50 | > 600 µM |
| O=C1C(=O)c2cccnc2-c2ncccc21.O=C1C(=O)c2cccnc2-c2ncccc21.O=C1C(=O)c2cccnc2-c2ncccc21.[Cu+2].[O-][Cl+3]([O-])([O-])[O-].[O-][Cl+3]([O-])([O-])[O-] | Vero | cell growth or viability, MTT |  | 72 h | CC50 | > 200 µM |
| NS(=O)(=O)c1ccc(-c2ccc(Nc3ccc(F)c(Cl)c3)cc2)cc1 | BHK-21 | cell growth or viability, MTT |  | 100 µM | viability | 75% |
| C#CCC(Cc1cnc2nc(N)nc(N)c2n1)c1ccc(C(=O)N[C@@H](CCC(=O)O)C(=O)O)cc1 (some centres unmarked) | BHK-21 | cell growth or viability, CCK-8 |  | 48 h | CC50 | 104 µM |
| CN(C)C(=O)c1cc2cnc(Nc3ccc(-c4ccc5c(=O)cc(N6CCOCC6)oc5c4)cc3)nc2n1C1CCCC1.Cl |  |  | BALB/c mouse, plasma | oral, 20 mg/kg | Cmax | 3300 ng/mL |
| C[C@@H](Oc1ccc(S(C)(=O)=O)cc1C(=O)N1C[C@@H]2C[C@]2(c2cc(C(F)(F)F)on2)C1)C(F)(F)F |  |  | human, plasma | oral, 10 mg, single dose, fasted | Vd/F | 273 L |
